Experimental data from different studies.
Each line is one published result; the experiments were not run side by side.
Target: Mitogen-activated protein kinase kinase kinase kinase 4 (MAP4K4, Homo sapiens, UniProt O95819)

| SMILES | test | setting | measurement | result |
| --- | --- | --- | --- | --- |
| Cc1ccc(C(=O)NCc2ccsc2)cc1C#Cc1cn(C(C)C)c2ncnc(N)c12 | enzyme activity, inhibitor | 1 µM | activity vs control | 146% |
| CC(C)(C)c1nc2c(s1)c1nc(N)ncc1c1ccc(NS(=O)(=O)c3c(F)cccc3F)c(F)c12 | enzyme activity, inhibitor, radiometric | 1 µM | remaining activity | 95% |
| Cc1ccc(C(=O)Nc2ccc(CN3CCN(C)CC3)c(C(F)(F)F)c2)cc1C#Cc1cnc2cccnn12 | enzyme activity, inhibitor | 23.5 nM | remaining activity | 27% |
| O=C(Nc1cnn(-c2csc(C(=O)NC3COC3)c2)c1)Nc1c(F)cccc1Cl | enzyme activity, inhibitor | 5 µM | remaining activity | 90.4% |
| CC(C)(O)[C@H]1CC[C@H](Nc2ccc3ncc(-c4cccc(C(F)(F)F)c4)n3n2)CC1 | enzyme activity, inhibitor | 1 µM | remaining activity | 90.6% |
| N#CCCc1ccc2c(c1)-c1[nH]c3ccc([N+](=O)[O-])cc3c1CC(=O)N2 | cell-free assay | 0.5 µM | remaining signal | 6.82% |
| O=C(Nc1cnn(-c2csc(C(=O)NC3COC3)c2)c1)Nc1ccccc1Cl | enzyme activity, inhibitor | 5 µM | remaining activity | 81.1% |
| O=C(O)c1cc(-c2ccc(C3CCNCC3)cc2)c2ccc(-c3ccc(C(F)(F)F)cc3)cc2c1 | cell-free assay, competition with immobilised ligand | 1 µM | remaining binding | 87% |
| COc1cc2c(N3CCN(C(=O)Nc4ccc(OC(C)C)cc4)CC3)ncnc2cc1OCCCN1CCCCC1 | cell-free assay | 0.5 µM | remaining signal | 96.6% |
| Cc1nc(C2CCN(C(=O)c3ccc(OC(F)(F)F)cc3N)CC2)c2ncc(N3CCN(C)CC3)cc2n1 | cell-free assay, competition with immobilised ligand | 1 µM | remaining binding | 100% |
| COc1cc2ncnc(Nc3ccc(Oc4ccccc4)cc3C)c2cc1OC | enzyme activity, inhibitor | 1 µM | inhibition | 6% |
| O=C1Nc2ccc(Cl)cc2C1=Cc1cc(Cl)c(O)c(Cl)c1 | cell-free assay | 0.5 µM | remaining signal | 4.48% |
| CCCCN(CCCC)C(=O)CN1C[C@@H](c2cc(OC)c3c(c2)OCO3)[C@H](C(=O)O)[C@H]1CC(C)(C)CCC | cell-free assay, competition with immobilised ligand | 1 µM | remaining binding | 88.9% |
| O=C1NC(=O)c2cc(Nc3ccc(F)cc3)c(Nc3ccc(F)cc3)cc21 | cell-free assay | 0.5 µM | remaining signal | 91.2% |
| CO[C@@H](C)c1c(Nc2ccc([C@@H](N(C)C(=O)C3CCS(=O)(=O)CC3)C(F)(F)F)cc2)cnc2cc(Cl)nn12 | cell-free assay, competition with immobilised ligand | 1 µM | remaining binding | 100% |
| Nc1nc(Nc2ccc(S(N)(=O)=O)cc2)nn1C(=O)c1c(F)cccc1F | cell-free assay | 0.5 µM | remaining signal | 83.8% |
| CC(C)CC(=O)N1CCc2nc(-c3ccc(Br)cc3)nc(N(C)Cc3ccccc3)c2C1 | cell-free assay, competition with immobilised ligand | 0.1 µM | remaining binding | 84% |
